Results reported in ChEMBL document CHEMBL4680310, “Identification of N-acyl-N-indanyl-α-phenylglycinamides as selective TRPM8 antagonists designed to mitigate the risk of adverse effects” (Bioorg Med Chem, 2021).
Activity calls are given as the source filed them. The rule behind the calls is not given here.

What was measured:
[1] = biological target: CYP3A4 (Homo sapiens, UniProt P08684); assay: Inhibition of CYP3A4 in human liver microsomes assessed as reduction in 1'-hydroxymidazolam formation using midazolam as substrate at 10 uM preincubated with enzyme and NADPH followed by substrate addition and measured after 10 mins by HPLC/MS-MS analysis relative to control; assay type: ADME; settings: probe midazolam (1'-hydroxymidazolam formation)
CYP3A4, sequence (P08684 whole entry): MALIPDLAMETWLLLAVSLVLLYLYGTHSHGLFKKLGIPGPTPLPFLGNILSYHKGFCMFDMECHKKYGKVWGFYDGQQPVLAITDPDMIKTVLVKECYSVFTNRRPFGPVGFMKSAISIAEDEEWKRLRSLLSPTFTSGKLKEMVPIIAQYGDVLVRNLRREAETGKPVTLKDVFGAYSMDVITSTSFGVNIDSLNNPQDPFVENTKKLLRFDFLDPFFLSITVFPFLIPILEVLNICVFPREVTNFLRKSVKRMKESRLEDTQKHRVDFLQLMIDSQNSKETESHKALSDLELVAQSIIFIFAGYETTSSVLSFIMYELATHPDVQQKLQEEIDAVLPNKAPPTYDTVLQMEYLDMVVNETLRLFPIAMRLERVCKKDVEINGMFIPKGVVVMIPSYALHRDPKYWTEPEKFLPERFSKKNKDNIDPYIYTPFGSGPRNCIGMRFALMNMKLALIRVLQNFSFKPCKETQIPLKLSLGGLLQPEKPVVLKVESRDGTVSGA
Outline: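 Compound at 100 µM was pre-incubated at 37 °C with human liver microsomes (0.5 mg/mL) in 0.1 M phosphate pH 7.4 with 5 mM MgCl₂ and 1 mM NADPH. The mix was then diluted 10-fold into 25 µM midazolam in the same buffer and incubated 10 min at 37 °C. Ice-cold acetonitrile stopped the reaction. 1′-Hydroxymidazolam was quantified by HPLC-MS/MS, with ketoconazole (1 µM) as reference inhibitor.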

[2] = biological target: T1, Nuclear receptor subfamily 1 group I member 2 (Homo sapiens, UniProt O75469); assay: Activation of human PXR ligand binding domain incubated for 1 hr by TR-FRET assay; assay type: ADME
T1 sequence (O75469 whole entry): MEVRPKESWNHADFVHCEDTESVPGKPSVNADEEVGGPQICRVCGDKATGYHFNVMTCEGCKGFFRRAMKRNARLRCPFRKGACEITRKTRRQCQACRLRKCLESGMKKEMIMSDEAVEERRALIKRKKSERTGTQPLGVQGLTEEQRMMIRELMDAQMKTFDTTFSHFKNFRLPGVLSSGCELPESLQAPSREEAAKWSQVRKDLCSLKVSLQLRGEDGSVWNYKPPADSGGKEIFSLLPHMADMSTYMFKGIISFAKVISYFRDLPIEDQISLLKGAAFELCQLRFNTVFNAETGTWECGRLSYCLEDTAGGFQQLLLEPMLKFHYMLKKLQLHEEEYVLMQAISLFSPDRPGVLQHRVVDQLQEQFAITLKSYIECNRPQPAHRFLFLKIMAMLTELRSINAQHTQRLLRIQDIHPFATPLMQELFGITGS

[3] = Toxicity in mouse assessed as convulsions at 300 mg/kg, po; assay type: organism-based; settings: in vivo
[4] = Ratio of drug level in rat brain to plasma measured after 4 hrs; assay type: ADME, cell-free; settings: read-out: BPR
[5] = test system: Rattus norvegicus; assay: Inhibition of overactive bladder activity in Sprague-Dawley rat assessed as inhibition of cold-induced voiding behaviour by measuring reduction in voiding frequency at 10 mg/kg, po administered 1 hr prior to cold exposure and measured at 2 mins interval for 4 hrs; assay type: functional, organism-based; settings: time 5.0 hrs
[6] = In vivo antagonist activity at TRPM8 in Sprague-Dawley rat assessed as inhibition of icilin-induced wet dog shakes at 10 mg/kg, po administered 4 hrs prior to icilin administration and measured after 5 mins for 5 mins; assay type: functional; settings: 4.167 h, time 250 min
Outline: (§1)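 Female rats received vehicle or compound orally. After 1 or 4 h, icilin (1 mg/mL in PEG 400) was given intraperitoneally. Wet-dog shakes were counted for 5 min, starting 5 min after icilin. Results are percent inhibition versus vehicle-treated counts, mean ± SEM (n = 5).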

[7] = test system: Rattus norvegicus; assay: Inhibition of overactive bladder activity in Sprague-Dawley rat assessed as inhibition of cold-induced voiding behaviour by measuring mean voided volume at 10 mg/kg, po administered 1 hr prior to cold exposure and measured at 2 mins interval for 4 hrs (reference value: 0.57 +/- 0.05 ml); assay type: functional; settings: time 5 hrs
[8] = In vivo antagonist activity at TRPM8 in Sprague-Dawley rat assessed as inhibition of icilin-induced wet dog shakes at 10 mg/kg, po administered 1 hr prior to icilin administration and measured after 5 mins for 5 mins; assay type: functional; settings: 1.167 h, time 70 min; outline: as §1
[9] = Plasma concentration in rat measured after 4 hrs; assay type: ADME, cell-free
[10] = Drug uptake in rat brain measured after 4 hrs; assay type: ADME, tissue-based; settings: read-out: Drug uptake
[11] = test system: Rattus norvegicus; assay: Inhibition of overactive bladder activity in Sprague-Dawley rat assessed as inhibition of cold-induced voiding behaviour by measuring total voided volume at 10 mg/kg, po administered 1 hr prior to cold exposure and measured at 2 mins interval for 4 hrs (reference value: 5.57 +/-0.27 ml); assay type: functional; settings: time 5 hrs
[12] = biological target: Transient receptor potential cation channel subfamily M member 8 (Homo sapiens, UniProt Q7Z2W7); assay: Antagonist activity at human TRPM8 transfected in HEK293T cells assessed as reduction in menthol-induced calcium influx measured after 60 mins by Fluo-4 AM dye based fluorescence analysis; assay type: cell-based
Transient receptor potential cation channel subfamily M member 8 (Homo sapiens, UniProt Q7Z2W7), sequence (Q7Z2W7 whole entry): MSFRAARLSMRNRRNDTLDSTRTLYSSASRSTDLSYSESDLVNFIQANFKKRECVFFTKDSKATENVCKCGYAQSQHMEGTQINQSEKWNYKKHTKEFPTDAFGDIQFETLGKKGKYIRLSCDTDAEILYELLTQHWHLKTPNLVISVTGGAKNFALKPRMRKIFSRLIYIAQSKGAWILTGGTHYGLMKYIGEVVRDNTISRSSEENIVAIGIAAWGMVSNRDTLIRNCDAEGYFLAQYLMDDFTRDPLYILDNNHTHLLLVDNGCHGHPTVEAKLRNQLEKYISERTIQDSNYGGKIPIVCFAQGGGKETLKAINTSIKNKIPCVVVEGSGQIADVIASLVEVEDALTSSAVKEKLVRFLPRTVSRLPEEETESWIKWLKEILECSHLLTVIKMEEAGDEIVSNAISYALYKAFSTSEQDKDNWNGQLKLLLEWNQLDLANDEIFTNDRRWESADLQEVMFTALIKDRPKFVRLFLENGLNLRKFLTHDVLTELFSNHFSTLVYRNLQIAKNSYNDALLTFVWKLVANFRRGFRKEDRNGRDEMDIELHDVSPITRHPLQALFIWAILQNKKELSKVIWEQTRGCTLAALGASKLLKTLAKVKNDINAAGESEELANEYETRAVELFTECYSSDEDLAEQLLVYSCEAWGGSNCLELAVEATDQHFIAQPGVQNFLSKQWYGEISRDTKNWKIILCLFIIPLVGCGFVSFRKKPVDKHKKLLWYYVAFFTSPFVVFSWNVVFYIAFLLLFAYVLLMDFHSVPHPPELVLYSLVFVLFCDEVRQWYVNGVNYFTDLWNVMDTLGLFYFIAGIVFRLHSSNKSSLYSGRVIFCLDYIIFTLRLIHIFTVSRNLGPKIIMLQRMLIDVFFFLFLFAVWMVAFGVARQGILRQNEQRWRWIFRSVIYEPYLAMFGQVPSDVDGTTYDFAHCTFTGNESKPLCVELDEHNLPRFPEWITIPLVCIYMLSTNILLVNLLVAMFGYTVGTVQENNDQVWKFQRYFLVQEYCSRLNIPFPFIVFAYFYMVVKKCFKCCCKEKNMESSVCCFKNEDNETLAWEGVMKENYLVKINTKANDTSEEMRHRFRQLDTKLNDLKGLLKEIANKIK

[13] = biological target: Transient receptor potential cation channel subfamily M member 8 (Rattus norvegicus, UniProt Q8R455); assay: Antagonist activity at rat TRPM8 transfected in HEK293T cells assessed as reduction in menthol-induced calcium influx measured after 60 mins by Fluo-4 AM dye based fluorescence analysis; assay type: cell-based
Transient receptor potential cation channel subfamily M member 8 (Rattus norvegicus, UniProt Q8R455), sequence (Q8R455 whole entry): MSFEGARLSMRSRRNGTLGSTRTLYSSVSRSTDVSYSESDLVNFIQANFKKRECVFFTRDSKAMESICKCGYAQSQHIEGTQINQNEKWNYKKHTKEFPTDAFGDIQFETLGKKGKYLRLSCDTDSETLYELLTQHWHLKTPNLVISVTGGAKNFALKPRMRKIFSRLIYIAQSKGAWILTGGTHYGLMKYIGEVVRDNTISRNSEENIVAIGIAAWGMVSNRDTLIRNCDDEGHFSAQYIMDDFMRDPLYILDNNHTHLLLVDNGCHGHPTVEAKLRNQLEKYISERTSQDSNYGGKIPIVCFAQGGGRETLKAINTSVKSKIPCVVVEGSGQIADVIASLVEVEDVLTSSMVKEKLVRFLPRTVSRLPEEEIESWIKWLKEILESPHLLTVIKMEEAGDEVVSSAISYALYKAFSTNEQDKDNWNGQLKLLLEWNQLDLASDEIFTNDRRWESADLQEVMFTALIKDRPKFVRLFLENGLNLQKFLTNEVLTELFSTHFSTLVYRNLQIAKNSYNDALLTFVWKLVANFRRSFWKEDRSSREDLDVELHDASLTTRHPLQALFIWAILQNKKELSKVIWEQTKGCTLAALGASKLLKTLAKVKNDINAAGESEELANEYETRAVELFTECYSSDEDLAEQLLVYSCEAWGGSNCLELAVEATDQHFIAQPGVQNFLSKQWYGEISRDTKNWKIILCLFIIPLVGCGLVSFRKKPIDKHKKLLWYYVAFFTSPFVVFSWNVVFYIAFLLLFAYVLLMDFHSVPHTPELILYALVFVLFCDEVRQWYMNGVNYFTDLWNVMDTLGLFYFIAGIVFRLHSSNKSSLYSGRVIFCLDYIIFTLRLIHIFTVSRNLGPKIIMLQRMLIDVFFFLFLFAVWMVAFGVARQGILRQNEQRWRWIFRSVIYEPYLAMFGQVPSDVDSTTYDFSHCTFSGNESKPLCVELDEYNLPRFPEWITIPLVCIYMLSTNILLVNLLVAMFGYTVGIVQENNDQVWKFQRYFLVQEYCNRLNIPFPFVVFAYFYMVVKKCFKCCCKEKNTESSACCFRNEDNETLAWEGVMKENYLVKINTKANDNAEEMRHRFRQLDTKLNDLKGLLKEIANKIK
Outline: (§2)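 HEK293T cells were seeded at 5 × 10⁴ cells/well in DMEM with 10% FBS and transfected 4 h later. The vectors were pcDNA3.1 for TRPM8, TRPA1 and TRPV4, and pCI-neo for TRPV1. After 2 days, cells were dye-loaded for 60 min at 37 °C: Fluo-4 AM for TRPM8, TRPA1 and TRPV1, Fura-2 AM for TRPV4. Calcium was read on an FDSS reader. IC50 came from nonlinear regression, mean ± SEM (n = 3).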

[14] = Volume of distribution at steady state in Sprague-Dawley rat at 1 mg/kg, iv measured upto 6 hrs by LC-MS/MS analysis; assay type: ADME, organism-based; settings: in vivo, read-out: Vdss
Outline: (§3)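 Rats were given a single oral or intravenous dose. Blood was taken from the jugular vein at 2, 15 and 30 min and at 1, 2, 4 and 6 h. Plasma levels were measured by LC-MS/MS. Each parameter was calculated from the mean plasma concentration of three animals.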

[15] = biological target: Transient receptor potential cation channel subfamily A member 1 (Homo sapiens, UniProt O75762); assay: Inhibition of human TRPA1 transfected in HEK293T cells assessed as reduction in AITC-induced calcium influx measured after 60 mins by Fluo-4 AM dye based fluorescence analysis; assay type: cell-based; outline: as §2
[16] = AUC (0 to infinity) in Sprague-Dawley rat at 3 mg/kg, po by LC-MS/MS analysis; assay type: ADME, organism-based; parameters: time infinity, route oral, dose 3 mg/kg; settings: in vivo; outline: as §3
[17] = biological target: Transient receptor potential cation channel subfamily V member 1 (Homo sapiens, UniProt Q8NER1); assay: Inhibition of human TRPV1 transfected in HEK293T cells assessed as reduction in capsaicin-induced calcium influx measured after 60 mins by Fluo-4 AM dye based fluorescence analysis; assay type: cell-based; outline: as §2
Transient receptor potential cation channel subfamily V member 1, sequence (Q8NER1 whole entry): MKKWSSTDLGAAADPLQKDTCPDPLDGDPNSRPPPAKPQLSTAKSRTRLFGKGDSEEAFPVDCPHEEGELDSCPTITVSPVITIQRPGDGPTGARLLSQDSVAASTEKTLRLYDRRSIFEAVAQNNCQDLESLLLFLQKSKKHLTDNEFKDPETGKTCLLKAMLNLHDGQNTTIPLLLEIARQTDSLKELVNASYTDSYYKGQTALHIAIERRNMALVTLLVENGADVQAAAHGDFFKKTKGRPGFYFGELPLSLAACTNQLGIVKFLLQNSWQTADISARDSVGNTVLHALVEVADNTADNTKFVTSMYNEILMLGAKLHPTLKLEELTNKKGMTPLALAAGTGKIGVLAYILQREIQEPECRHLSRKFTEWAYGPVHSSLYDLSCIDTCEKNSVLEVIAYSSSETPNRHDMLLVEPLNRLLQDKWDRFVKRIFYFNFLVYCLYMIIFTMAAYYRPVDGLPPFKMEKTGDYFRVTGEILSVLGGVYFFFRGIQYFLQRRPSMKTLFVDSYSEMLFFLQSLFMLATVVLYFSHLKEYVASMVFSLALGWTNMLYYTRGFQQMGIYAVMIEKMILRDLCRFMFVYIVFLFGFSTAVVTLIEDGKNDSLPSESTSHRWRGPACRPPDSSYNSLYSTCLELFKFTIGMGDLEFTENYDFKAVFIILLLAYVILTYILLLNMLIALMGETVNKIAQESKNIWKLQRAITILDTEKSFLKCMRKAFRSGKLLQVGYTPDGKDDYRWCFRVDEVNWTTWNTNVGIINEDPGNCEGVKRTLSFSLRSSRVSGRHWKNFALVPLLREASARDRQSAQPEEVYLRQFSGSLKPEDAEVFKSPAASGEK

[18] = Total clearance in Sprague-Dawley rat at 1 mg/kg, iv measured upto 6 hrs by LC-MS/MS analysis; assay type: ADME, organism-based; settings: in vivo; outline: as §3
[19] = Oral bioavailability in Sprague-Dawley rat at 3 mg/kg measured upto 6 hrs by LC-MS/MS analysis; assay type: ADME, organism-based; settings: in vivo; outline: as §3
[20] = Cmax in Sprague-Dawley rat at 3 mg/kg, po measured upto 6 hrs by LC-MS/MS analysis; assay type: ADME, organism-based; parameters: route oral, dose 3 mg/kg, time <=6; settings: in vivo; outline: as §3
[21] = biological target: Transient receptor potential cation channel subfamily V member 4 (Homo sapiens, UniProt Q9HBA0); assay: Inhibition of human TRPV4 transfected in HEK293T cells assessed as reduction in RN1747-induced calcium influx measured after 60 mins by Fura-2 AM dye based fluorescence analysis; assay type: cell-based; outline: as §2
Transient receptor potential cation channel subfamily V member 4, sequence (Q9HBA0 whole entry): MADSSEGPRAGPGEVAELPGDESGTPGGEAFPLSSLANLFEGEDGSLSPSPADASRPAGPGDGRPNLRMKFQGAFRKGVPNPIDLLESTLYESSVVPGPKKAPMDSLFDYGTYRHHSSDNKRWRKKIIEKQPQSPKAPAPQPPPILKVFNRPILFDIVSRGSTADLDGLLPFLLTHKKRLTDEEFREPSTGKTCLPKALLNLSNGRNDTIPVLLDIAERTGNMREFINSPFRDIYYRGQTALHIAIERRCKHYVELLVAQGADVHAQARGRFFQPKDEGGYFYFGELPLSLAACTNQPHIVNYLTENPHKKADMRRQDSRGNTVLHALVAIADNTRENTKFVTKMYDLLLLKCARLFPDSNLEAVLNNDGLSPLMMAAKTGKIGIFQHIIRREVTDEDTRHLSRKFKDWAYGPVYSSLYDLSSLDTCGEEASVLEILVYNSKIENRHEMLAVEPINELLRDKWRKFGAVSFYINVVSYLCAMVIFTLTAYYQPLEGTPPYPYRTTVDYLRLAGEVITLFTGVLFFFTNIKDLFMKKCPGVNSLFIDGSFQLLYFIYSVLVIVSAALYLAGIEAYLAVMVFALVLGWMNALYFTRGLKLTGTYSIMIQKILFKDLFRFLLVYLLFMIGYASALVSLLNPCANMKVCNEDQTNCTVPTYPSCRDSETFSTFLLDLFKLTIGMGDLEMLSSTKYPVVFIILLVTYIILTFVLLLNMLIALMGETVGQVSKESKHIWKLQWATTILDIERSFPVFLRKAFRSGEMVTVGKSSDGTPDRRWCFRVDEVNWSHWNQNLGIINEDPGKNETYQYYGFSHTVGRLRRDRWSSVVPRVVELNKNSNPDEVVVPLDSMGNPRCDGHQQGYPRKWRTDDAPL

[22] = AUC (0 to infinity) in Sprague-Dawley rat at 1 mg/kg, iv by LC-MS/MS analysis; assay type: ADME, organism-based; parameters: time infinity, route intravenous, dose 1 mg/kg; settings: in vivo; outline: as §3
[23] = Half life in Sprague Dawley rat at 1 mg/kg, iv by LC-MS/MS analysis; assay type: ADME, organism-based; settings: in vivo; outline: as §3
[24] = Tmax in Sprague-Dawley rat at 3 mg/kg, po by LC-MS/MS analysis; assay type: ADME, organism-based; settings: in vivo, time <=6 hrs; outline: as §3

Question: With `COc1ncccc1C(=O)N([C@@H]1CCc2c(F)cc(Cl)cc21)[C@@H](C(N)=O)c1ccccc1` as the molecule, how does the inhibition at 10 min, 10 µM [1] read?
Answer: 22%

Question: For `NC(=O)[C@@H](c1ccccc1)N(C(=O)c1cccnc1N)[C@@H]1CCc2c(F)cc(Cl)cc21`, which inhibition at 10 min, 10 µM [1] is on record?
Answer: 18%

Question: Which EC50 [2] does the source give for `NC(=O)[C@@H](c1ccccc1)N(C(=O)c1cccnc1)[C@@H]1CCc2c(F)cc(F)cc21` here?
Answer: 47 µM

Question: What does the source list for `NC(=O)[C@@H](c1ccccc1)N(C(=O)c1cccnc1)[C@@H]1CCc2c(F)cc(Cl)cc21`?
Answer: Activity [3]: Non-Toxic; EC50 [2]: 131 µM; inhibition at 10 min, 10 µM [1]: 65%

Question: With `C[C@H](c1cc(F)cc(F)c1)N(C(=O)c1ccccc1O)[C@@H](C(N)=O)c1ccccc1` as the molecule, how does the EC50 [2] read?
Answer: 12 µM

Question: For `C[C@H](c1cc(F)cc(F)c1)N(C(=O)c1ccccc1)[C@@H](C(N)=O)c1ccccc1`, which Kp at 4 h [4] is on record?
Answer: 1.66

Question: What about the inhibition [5] of the same molecule?
Answer: Active

Question: What about the EC50 [2] of the same molecule?
Answer: 10.3 µM

Question: And the inhibition in vivo at 10 mg/kg [6]?
Answer: 97%

Question: And the Activity [7]?
Answer: 0.75 mL

Question: What about the inhibition in vivo at 10 mg/kg [8] of the same molecule?
Answer: 100%

Question: What about the concentration at 4 h [9] of the same molecule?
Answer: 103 µM

Question: And the inhibition at 10 min, 10 µM [1]?
Answer: 27%

Question: What about the concentration at 4 h [10] of the same molecule?
Answer: 171 µM

Question: And the Activity [11]?
Answer: 5.81 mL

Question: With `NC(=O)[C@@H](c1ccccc1)N(C(=O)c1ccccc1)[C@@H]1CCc2ncccc21` as the molecule, how does the IC50 [12] read?
Answer: 19.5 µM

Question: What does the source list for `Cc1ncccc1C(=O)N([C@@H]1CCc2c(F)cc(Cl)cc21)[C@@H](C(N)=O)c1ccccc1`?
Answer: IC50 [13]: 80 nM; Vd [14]: 1.89 L/kg; IC50 [15]: > 30 µM; Activity [3]: Non-Toxic; AUC(0-inf) [16]: 1110 ng·h/mL; IC50 [17]: > 30 µM; clearance [18]: 25 mL/min/kg; inhibition at 10 min, 10 µM [1]: 17%; bioavailability [19]: 55%; Cmax [20]: 466 ng/mL; IC50 [21]: > 30 µM; AUC(0-inf) [22]: 674 ng·h/mL; half-life [23]: 64 min; Tmax [24]: 40 min
